Reference: ChEMBL document CHEMBL4393666, “Synthesis and Anti-HCV Activities of 4'-Fluoro-2'-Substituted Uridine Triphosphates and Nucleotide Prodrugs: Discovery of 4'-Fluoro-2'- C-methyluridine 5'-Phosphoramidate Prodrug (AL-335) for the Treatment of Hepatitis C Infection” (J Med Chem, 2019)

What was measured:
Hepatitis C virus [1] = experiment: Antiviral activity against HCV con1 subgenomic replicon infected in human HuH7 cells assessed as reduction in viral RNA replication by qRT-PCR analysis; assay type: functional, organism-based, Hepacivirus hominis; conditions: isolate Con1, Huh-7
Method in brief: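 Con1 subgenomic replicon Huh-7 cells (neomycin selection, kept in DMEM/10% FBS with 0.25 mg/ml G418) treated with compounds in DMEM, 2% FBS, 0.5% DMSO, no G418, at 37°C. Total RNA extracted; HCV RNA copy number by multiplex Taqman QRT-PCR. EC50/EC90 by 4-parameter curve fit; EC50 is the mean of ≥2 independent runs.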

[2] = Cytotoxicity against human HuH7 cells infected with HCV con1 subgenomic replicon assessed as reduction in cell viability measured after 3 days by CellTiter-blue cell viability assay; assay type: cell-based, Huh-7
Method in brief: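 Con1 replicon Huh-7 cells treated as for the replicon assay (DMEM, 2% FBS, 0.5% DMSO, no G418, 37°C) for 3 days. Viability by CellTiter-Blue; CC50 by curve fitting.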

[3] = Cytotoxicity against human HuH7 cells treated for 8 days measured post-last dose by Celltiter-glo luminescent assay; assay type: cell-based, Huh-7
Method in brief: (§1)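 Cells at 1×10^5/well on collagen I, first kept 8 days in recommended medium without drug. Then compound exposure for 8 days, refed every other day. Viability by CellTiter-Glo luminescence; CC50 by curve fitting.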

[4] = Cytotoxicity against human HepG2 cells treated for 8 days measured post-last dose by Celltiter-glo luminescent assay; assay type: cell-based; method in brief: as §1
[5] = Cytotoxicity against human A549 cells treated for 8 days measured post-last dose by Celltiter-glo luminescent assay; assay type: cell-based; method in brief: as §1
[6] = Cytotoxicity against human HeLa cells treated for 8 days measured post-last dose by Celltiter-glo luminescent assay; assay type: cell-based; method in brief: as §1
[7] = Cytotoxicity against human U937 cells treated for 8 days measured post-last dose by Celltiter-glo luminescent assay; assay type: cell-based, U-937; method in brief: as §1
[8] = Cytotoxicity against human MT4 cells treated for 8 days measured post-last dose by Celltiter-glo luminescent assay; assay type: cell-based; method in brief: as §1
Hepatitis C virus [9] = experiment: Antiviral activity against HCV genotype 1a H77 expressing NS5B measured after 3 days by bright-glo luciferase reporter gene assay; assay type: functional, organism-based, Hepacivirus hominis; conditions: subtype 1a H77, 72 h
Method in brief: (§2)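 Chimeric replicons carrying the NS5B of each genotype (1a H77, 1b Con1, 2b ADQ73660, 3a NZL1, 4a ABD75829). Firefly luciferase is driven by the poliovirus IRES and the HCV nonstructural genes by the EMCV IRES. Transiently transfected into Lunet cells, 10,000 cells/well. 3-fold serial dilutions, 0.5% DMSO final, 3 days. Read-out: firefly luciferase (Bright-Glo).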

Hepatitis C virus [10] = experiment: Antiviral activity against HCV genotype 1b con1 subgenomic replicon expressing NS5B measured after 3 days by bright-glo luciferase reporter gene assay; assay type: functional, organism-based, Hepacivirus hominis; conditions: subtype 1b con1, 72 h; method in brief: as §2
Hepatitis C virus [11] = experiment: Antiviral activity against HCV genotype 2b subgenomic replicon expressing NS5B measured after 3 days by bright-glo luciferase reporter gene assay; assay type: functional, organism-based, Hepacivirus hominis; conditions: subtype 2b, 72 h; method in brief: as §2
Hepatitis C virus [12] = experiment: Antiviral activity against HCV genotype 3a NZL1 subgenomic replicon expressing NS5B measured after 3 days by bright-glo luciferase reporter gene assay; assay type: functional, organism-based, Hepacivirus hominis; conditions: subtype 3a NZL1, 72 h; method in brief: as §2
Hepatitis C virus [13] = experiment: Antiviral activity against HCV genotype 4a subgenomic replicon expressing NS5B measured after 3 days by bright-glo luciferase reporter gene assay; assay type: functional, organism-based, Hepacivirus hominis; conditions: subtype 4a, 72 h; method in brief: as §2
[14] = Drug metabolism in human hepatocytes assessed as 2a-TP formation per million cells at 50 uM after 24 hrs by LC-MS/MS analysis; assay type: ADME, cell-based, Hepatocyte
Method in brief: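 Primary human hepatocytes, 1.5-2 million cells/well, in Williams E medium, acclimated >18 h. Incubated with compound at 50 μM extracellular for 24 h at 37°C, 5% CO2. Washed with cold saline, methanol/water lysis, NTP measured by LC-MS/MS per million cells.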

[15] = Drug metabolism in human HuH7 cells assessed as 2a-TP formation per million cells at 50 uM after 24 hrs by LC-MS/MS analysis; assay type: ADME, cell-based; conditions: huh-7, 24 h
Method in brief: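 Huh-7 cells in 6-well plates, DMEM with 10% FBS and G418, incubated with compound at 50 μM extracellular for 24 h at 37°C, 5% CO2. Washed with cold 0.9% NaCl, lysed in 70% methanol. Intracellular NTP by LC-MS/MS against cell-matrix calibrants, internal standard N6-benzoyladenine; expressed per million cells.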

[16] = Drug metabolism in Beagle dog liver assessed as 2a-TP level at 9.87 mg/kg, po administered as single dose measured at 4 hrs by LC-MS/MS analysis; assay type: ADME, organism-based, Canis lupus familiaris; conditions: in vivo
Method in brief: (§3)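 Male non-naïve beagle dogs fasted overnight, single oral dose of 9.87 mg/kg (5 mg/kg parent nucleoside equivalent) as a solution in 40% PEG400/water. Liver extracts analysed for NTP by LC-MS/MS against liver-homogenate calibrants. N=2 at 4 h, N=3 at 12 and 24 h.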

[17] = Drug metabolism in Beagle dog liver assessed as 2a-TP level at 9.87 mg/kg, po administered as single dose measured at 12 hrs by LC-MS/MS analysis; assay type: ADME, organism-based, Canis lupus familiaris; conditions: in vivo; method in brief: as §3
[18] = Drug metabolism in Beagle dog liver assessed as 2a-TP level at 9.87 mg/kg, po administered as single dose measured at 24 hrs by LC-MS/MS analysis; assay type: ADME, organism-based, Canis lupus familiaris; conditions: in vivo; method in brief: as §3
Hepatitis C virus [19] = experiment: Antiviral activity against HCV genotype 1 infected in human assessed as reduction in viral infection at 800 mg, qd measured after 6 weeks in presence of odalasvir/simeprevir relative to control; assay type: functional, Hepacivirus hominis; set-up: scale not given: the % may be the effect or the level left
[20] = Drug metabolism in human primary hepatocytes assessed as 2a-TP formation after 24 hrs by LC-MS/MS analysis
[21] = Drug metabolism in human primary hepatocytes assessed as 2a-TP formation at 10 uM after 6 to 24 hrs by LC-MS/MS analysis

For CC(C)OC(=O)[C@H](C)N[P@](=O)(OC[C@@]1(F)O[C@@H](n2ccc(=O)[nH]c2=O)[C@](C)(O)[C@@H]1O)Oc1ccccc1 [ADAFOSBUVIR], the EC50 (Hepatitis C virus [1]) was 0.07 µM, the CC50 at 72 h [2] was > 99 µM and the CC50 at 192 h [3] was 96.1 µM. For the same molecule, the CC50 at 192 h [4] was > 100 µM, the CC50 at 192 h [5] was > 100 µM and the CC50 at 192 h [6] was > 100 µM. The CC50 at 192 h [7] was > 100 µM, the CC50 at 192 h [8] was > 100 µM and the EC50 (Hepatitis C virus [9]) was 0.06 µM. It also gave an EC50 (Hepatitis C virus [10]) of 0.04 µM, an EC50 (Hepatitis C virus [11]) of 0.04 µM and an EC50 (Hepatitis C virus [12]) of 0.06 µM. It also gave an EC50 (Hepatitis C virus [13]) of 0.06 µM, a Drug metabolism [14] of 3540 pmol and a Drug metabolism [15] of 5695 pmol. The Drug metabolism [16] was 23.19 µM, the Drug metabolism [17] was 35.222 µM and the Drug metabolism [18] was 29.991 µM. The Activity (Hepatitis C virus [19]) was 100%, the Drug metabolism [20] was “Dose-dependent effect” and the Drug metabolism [21] was “Metabolite_Detected”.
